Source: the EternaBench riboswitch data

Tested on: MS2 coat protein
Assay: apparent Kd, MS2 coat protein; higher = weaker binding; RNA-MaP array; theophylline 2 mM where present
In short: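 Designs were transcribed by stalled E. coli RNA polymerase on Illumina sequencing-chip clusters. They were titrated with SNAP-549-labelled MS2 coat protein from 0.7 or 1.5 nM, doubling to 3 µM, in 100 mM Tris-HCl pH 7.5, 80 mM KCl, 4 mM MgCl2, BSA, DTT, yeast tRNA and Tween-20, without and then with constant ligand. The apparent Kd is the median of filtered per-cluster fits after normalisation of green signal to red-channel RNA signal and control-cluster median Fmax.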

[1] = designed as: ON switch for theophylline, no ligand
[2] = ligand present: theophylline, designed as: ON switch for theophylline
[3] = designed as: OFF switch for theophylline, no ligand
[4] = ligand present: theophylline, designed as: OFF switch for theophylline

Sequence	apparent Kd [1] [nM]	apparent Kd [2] [nM]	apparent Kd [3] [nM]	apparent Kd [4] [nM]
AAUAUAAAAUAAAGAAAAUUUAUAUCUGAUACCAGACUCUCAUGGGUCCCUUGGCAGCAGUAACAUGAGGAUCACCCAUGUAUUA	114	16.5	–	–
UGUAUGUGAUUUGAUACCAGUUCUGCUGGUAAAACAUGAGGAUCACCCAUGUUACUUUGGGACCCUUGGCAGCAAAUCGCAUACU	201	13.9	–	–
UAUAUAUAUAUUGAUACCAGCAGAGAAAACGUAUAUCCUAACAUGAGGAUCACCCAUGUAUGCCCUUGGCAGCGAUAUAUAUAUA	–	–	24.3	31.4
CUCUGAGUCCGCAAGGACUCAGAGGCGGAUACCAGCGAGGUCCAUCGCCCUUGGCAGCCGAACAUGAGGAUCACCCAUGUCGGUA	10.4	14.8	–	–
GCACUACAUGAGGAUCACCCAUGUGCAGAUACCAGAGGUGUAUGCCUCCCUUGGCAGCUGCGUCGCUCUGGAAACUUAUUGGUUU	18.4	22.7	–	–
GAACAUGAGGAUCACCCAUGUUAAACAGAUACCAGUGAUAUAAUACACCCUUGGCAGCUGAAGCUGAAUAAUAAUUCCCUCAAGC	12	14.3	–	–
UGAUCCUACAGAGAUACCAGUGCCACUGAGUGACCAGACACAUGAGGAUCACCCAUGUAACACCCUUGGCAGCUCAACUAAAGGG	22.2	80.3	–	–
CAGAGCUACCGGGAUACCAGAAUUGGUAUUCCUAUAUUUCUUACAUGAGGAUCACCCAUGUUCCCUUGGCAGCUUGGUAGCUCUG	–	–	80.9	446
AGAAUAACACAUGAGGAUCACCCAUGUGAUACCAGCUAGGAAACUAGCCCUUGGCAGCACAUAAUCCUCAUGAGCUGCCAUAAUA	–	–	12.8	21.4
GGUGGCGUGACGGAUACCAGCCACCACCGAUAGACCACAUGAGGAUCACCCAUGUUGGGUGGCCCUUGGCAGCUGUCGUGCGGCG	230	56.7	–	–
AGACAUGAGGAUCACCCAUGUAGUACGGAUACCAGAUCCAGAUGCAUCCCUUGGCAGCUGUGGUACAGCGUUACAUCGCUCGUAG	–	–	20	20.6
AUAACAUGAGGAUCACCCAUGUAGAGUGAUACCAGACUACGUAAUGUCCCUUGGCAGCACAAGUAAAGUUACGAAUAUUGAUAGA	192	51.5	–	–
GGGCCCGUAAGCAGGCCCACAGCGGGUGAUACCAGCAAUAAAACUUGCCCUUGGCAGCACACAGCUACAUGAGGAUCACCCAUGU	36.5	63.5	–	–
UAAAACAUGAGGAUCACCCAUGUAAUUGAUACCAGAGUGAUGAUCCUCCCUUGGCAGCAAAACGCUGAUUGGAAACAAUCAGCGA	113	251	–	–
AAUAACAUGAGGAUCACCCAUGUAAAAGAUACCAGAUGCAUGAUGAUCCCUUGGCAGCUUAACGCUGAUUGAUUACAAUCAGCGA	28.6	87	–	–
GCUGUAAGUGCAGAUACCAGCAGGUGAUAUUUCUAAUGACAUGAGGAUCACCCAUGUAACUGCCCUUGGCAGCUGCACUUACAGC	57.6	12.9	–	–
AAAACACAUGAGGAUCACCCAUGUCGUGAUACCAGUCAACAUGAGGACCCUUGGCAGCAUAAAAUGGGUAACAUGAGGAUCACCC	–	–	85.1	133
AAACGUUGCUGCGAUACCAGACAUGAGGAUCACCCAUGUACCAAGGUACGAAAAUAACAUGUCCCUUGGCAGCGCAGCAACGAAA	–	–	13.2	336
UGAUCCUACAGAGAUACCAGUGCCGCUAGAUAACUAUGCACAUGAGGAUCACCCAUGUAACACCCUUGGCAGCUCAACUAAAGGG	92.2	115	–	–
AUCGCACCUGGUGAUACCAGCGUUUGCUCGCGACAUGAGGAUCACCCAUGUGGCCAGUGAUGCCCUUGGCAGCAUGGGCGGUGCA	282	90.2	–	–
AAACAUUGCUGCGAUACCAGACAUGAGGAUCACCCAUGUACCAAGAAAACGUACAUAAAUGUCCCUUGGCAGCGCAGCAAUGAAA	–	–	498	1290
GUUACAUGGCAAGCAUGUAUAUGGAUAGAUACCAGUUGAUAUUAAGACCCUUGGCAGCUGAGUACAUGAGGAUCACCCAUGUAAG	–	–	42.5	90.8
UAUAUAUUGAUGGAUACCAGCAGAGAAAACGUUUAUCCUAACAUGAGGAUCACCCAUGUAUGCCCUUGGCAGCUGUUGAUAUAUA	–	–	22.2	32.6

Sequence	apparent Kd [1] [nM]	apparent Kd [2] [nM]	apparent Kd [3] [nM]	apparent Kd [4] [nM]
AUUAAUUGUCGUGAUACCAGACUUACAUGAGGAUCACCCAUGUUACUUAAGAUUUUUGUUGUCCCUUGGCAGCACUUUUUAAUUA	–	–	24.1	18.9
UUAAGAGGCUAUCCACUUUGAUUUUGUGAUACCAGAAUAAUUUUAUUCCCUUGGCAGCAUGACAUGAGGAUCACCCAUGUGUCUU	37.4	72.4	–	–
GGUCUCUGGAGCGAUACCAGCUUGAGUGUACUGGCCAGGUACAUGAGGAUCACCCAUGUAAGCCCUUGGCAGCGCUGCAGAGACC	–	–	10.1	29.1
GUCAGUUCUCAUGAUACCAGACCUGCCUCGGACAUGAGGAUCACCCAUGUACCCAAGCGAGUCCCUUGGCAGCAUGUGGCUUAAA	19.2	10.8	–	–
AUAUGAAAGAGUGAUACCAGACUACAUGAGGAUCACCCAUGUGACAUUUAAAUAUCAUUUGUCCCUUGGCAGCACAUUAAGUACA	–	–	38.8	44.9
ACAUGAGGAUCACCCAUGUGAAGGCACGAUACCAGCUGAUCCCGUGGCCCUUGGCAGCGUCCGGUUUGGUCCGGCGGAUGAGACG	24.1	24.9	–	–
ACAUGAGGAUCACCCAUGUGCCGUCUUGAUACCAGACCCGAAGUAGUCCCUUGGCAGCAACUACGUGACGGUCGCCCAUGUGUAG	–	–	14.2	24
AUUAAUAGUUGUGAUACCAGACUUACAUGAGGAUCACCCAUGUUACUUAAGUGUUUUGAUGUCCCUUGGCAGCACUGUUUAGUUA	25.5	13.4	–	–
AAGGUAUCACAGACAUGGGUGUACUGUGAUACCAGCUAGGAAACUAGCCCUUGGCAGCACAUGAGGAUCACCCAUGUAAGAAUAA	–	–	47.4	141
AAUGGCGUUGGUGAGGCGGUUAAUGGCGAUACCAGCGUGGAAACACGCCCUUGGCAGCGCCAAAACAUGAGGAUCACCCAUGUUA	–	–	14.7	139
AUCUUGUACCGUAAUACUUUACGUUGGGAUACCAGCAUGGACCCAUGCCCUUGGCAGCUUUACAUGAGGAUCACCCAUGUUGUAG	36.6	32.5	–	–
AGUGUUAUAACUGAUACCAGACUUUUGCUUAUACAUGAGGAUCACCCAUGUAAAAUGGUUGUCCCUUGGCAGCAGAAAAUACACA	84	20.4	–	–
UACAUGAGGAUCACCCAUGUAUGAAUAGAUACCAGAUAAAAUAAGGUCCCUUGGCAGCUAGUGAAUCGAGGGUGGGUAUCAUGAU	–	–	10.4	10.8
AACAUGAGGAUCACCCAUGUAAAAUGGGAUACCAGAGACGAAAGUCUCCCUUGGCAGCCCACUGCCUCCUUUACGAAAGUAGAGG	31.6	18.2	–	–
GGUGGGACUUGUGAUACCAGCCUAAUUCUAAACGAAUUGCACAUGAGGAUCACCCAUGUCGGCCCUUGGCAGCAUGAGUAUUUAU	114	36.8	–	–
GGCCGGUGCGCUUUGAAGCGACGGCGUGAUACCAGAUGUAAGAGCGUCCCUUGGCAGCACGUUUACAUGAGGAUCACCCAUGUCU	196	131	–	–
UGAUCCUAGACUGAUACCAGUCAUGAGUACAUGAGGAUCACCCAUGUCCAGGGACUCAAUGACCCUUGGCAGCAGAACCUAGUUC	193	147	–	–
AUCGUACCUGAUGAUACCAGCAUGUGAUCAUAACAUGAGGAUCACCCAUGUAAUCAGUGAUGCCCUUGGCAGCAUGAUCGGUACA	57.3	26.3	–	–
AGCAUGUUAUCAGAUACCAGACAUCUUUUUUUACGUAUUACAUGAGGAUCACCCAUGUUGGUCCCUUGGCAGCUGAAAUAUUUCA	203	31.9	–	–
AUUAAUAGUUGUGAUACCAGACGAACAUGAGGAUCACCCAUGUAACUUUUAGGUGUUGUAGUCCCUUGGCAGCACUAUGUAGUUA	40	33.7	–	–
ACAUGAGGAUCACCCAUGUCACGGCACGAUACCAGCUGAUCCGGUGGCCCUUGGCAGCGUGACGUUUGGUCCCGCGGAUCACACG	75.4	38.6	–	–
GGCACUCUGUAAGAUACCAGACGUCGGUGCUUACAUGAGGAUCACCCAUGUUGCUUUUUAGUCCCUUGGCAGCUUCGGAUAACCA	121	147	–	–
ACGGAGAUUGCUAAAUGUUGGCGAGCGGAUACCAGCCUAUUAUUGGGCCCUUGGCAGCCGACAUGAGGAUCACCCAUGUAAACAA	79	126	–	–
